# Screening results deposited in PubChem by several laboratories.
# STAT1 inh – reduces IFN-gamma driven STAT1 reporter signal; NIH 3T3 STAT1-luciferase reporter, luminescence; inhibition, % at 5.5 µM; 0.35% of 200,000 active; AID 920;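 active = inhibition above a set limit, the mean inhibition across all tested compounds plus 3 SD, cut at about 34% in these data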;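 also: 0% = IFN-gamma with DMSO and 100% = IFN-gamma with 300 µM nifuroxazide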
# C8 TRAIL sens – sensitizes caspase-8 expressing cells to TRAIL. NB7+C8 cells + TRAIL, ATPlite viability luminescence. inhibition (viability loss, TRAIL sensitization), % at 10 µM. 1% of 360,000 active. AID 624354;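 active = compounds causing at least 50% loss of cell viability in the single-dose screen, relative to plate controls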
# STAT3 blocker – reduces IL-6 driven STAT3 reporter signal. U3A cells, IL-6 STAT3-luciferase reporter, luminescence; host cell line lacks STAT1. inhibition, % at 5.5 µM. 0.89% of 190,000 active. AID 862;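 active = inhibition above the mean inhibition across all screened compounds plus 3 SD, cut at about 44% in these data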;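 also: 0% = DMSO only wells and 100% = 100 µM nifuroxazide control wells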
# PPC-1+TRAIL kill – PPC-1 cancer cell killing with TRAIL present | PPC-1 cells + TRAIL, ATPLite viability luminescence | cell killing (% activity), % at 4 µM or 5 µM | 0.41% of 220,000 active;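 active = cell killing above 50% in the first pass at 4 µM, then a duplicate retest at 5 µM averaging 50% or more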;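 also: plate controls were cells with TRAIL plus DMSO for no effect and medium-only wells lacking cells for full effect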
# STAT3 activator – activators of IL-6 induced STAT3 signaling. U3A cells, IL-6 STAT3-luciferase reporter, luminescence; 100% = signal with IL-6 EC80 alone. activation (% of control), % at 5.6 µM. 0.91% of 190,000 active;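 active = activation above the screen-wide mean of compound activation plus 3 SD, cut at about 130% in these data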;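 also: 0% = background luminescence of wells with medium and substrate only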
#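 Material: STAT3-luciferase reporter U3A cells; Probe or stimulus: IL-6 (33 ng/mL); Incubation: compound pre-incubation 1 h before IL-6, then 6 h stimulation at 37 °C; Technique: luminescence from STAT3-driven luciferase reporter; Evaluation: % activation versus median of IL-6-stimulated wells; Controls: IL-6-only high control.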
# HSP90 refold inh – HSP90 refolding inhibition in rabbit reticulocyte lysate; inhibition, % at 5.6 µM; luciferase refolding luminescence, 3 h; 0.91% of 290,000 active;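 active = inhibition above the screen-wide mean plus 3 SD, computed separately per campaign, cut at about 16% in these data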;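 also: 0% = DMSO wells and 100% = 60 µM geldanamycin wells; inhibitors lower the luminescence because luciferase stays unfolded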
# PPC1 cytotox – kills PPC-1 cells | PPC-1 viability, ATPlite luminescence, overnight | shares compounds with PPC-1+TRAIL kill | cytotoxicity, % at 5 µM | 50% of 1,200 active;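 active = reconfirmed compounds whose average cytotoxicity reaches 50% or more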;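 also: 0% = DMSO-treated cells and 100% = wells holding medium but no cells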
# HSP90 confirm – confirmation of HSP90 inhibitors | shares compounds with HSP90 refold inh | rabbit reticulocyte lysate, luciferase refolding luminescence, 3 h | inhibition, % at 5.9 µM | 64% of 2,300 active | AID 1846; in the data active = inhibition above about 18%;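 also: 0% = vehicle wells and 100% = reference inhibitor wells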
# luciferase ctr – counter-screen for HSP90 inhibitors: inhibitors of firefly luciferase. shares compounds with HSP90 refold inh. 48% of 2,300 active. inhibition, % at 5.9 µM. purified native firefly luciferase, luminescence;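 active = inhibition above the mean inhibition of all tested sample wells plus 3 SD, cut at about 10% in these data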;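 also: 0% = DMSO with luciferase and 100% = wells lacking luciferase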
# Target sequence (P08659 whole entry, looked up): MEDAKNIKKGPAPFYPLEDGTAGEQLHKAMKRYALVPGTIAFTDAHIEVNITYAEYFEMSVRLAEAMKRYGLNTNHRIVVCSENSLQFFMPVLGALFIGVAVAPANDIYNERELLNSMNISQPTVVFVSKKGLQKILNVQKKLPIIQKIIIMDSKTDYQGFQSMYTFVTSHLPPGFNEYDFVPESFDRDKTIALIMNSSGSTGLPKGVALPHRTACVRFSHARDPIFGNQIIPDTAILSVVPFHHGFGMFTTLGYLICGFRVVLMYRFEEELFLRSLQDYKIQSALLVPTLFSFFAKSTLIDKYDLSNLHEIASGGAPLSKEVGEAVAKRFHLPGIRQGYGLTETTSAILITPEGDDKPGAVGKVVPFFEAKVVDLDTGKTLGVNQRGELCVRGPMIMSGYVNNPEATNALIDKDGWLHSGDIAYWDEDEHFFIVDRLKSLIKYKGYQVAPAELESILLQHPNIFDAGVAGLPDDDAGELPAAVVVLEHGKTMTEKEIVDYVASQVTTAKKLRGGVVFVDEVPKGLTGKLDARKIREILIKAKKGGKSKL
# * hit, by the source's call; . = not tested or not shown. An excerpt weighted towards active compounds, which were near 2.3% of everything screened.
SMILES,STAT1 inh,C8 TRAIL sens,STAT3 blocker,PPC-1+TRAIL kill,STAT3 activator,HSP90 refold inh,PPC1 cytotox,others
Nc1ccc(-c2nc3ccc(N)cc3s2)cc1,.,84.2*,.,82.2*,.,54.0*,80.3*,HSP90 confirm=69.2*;luciferase ctr=60.6*
COCCn1c(-c2ccc(Br)cc2)csc1=Nc1cccnc1,14.4,7.0,23.8,2.8,83.5,4.1,6.2,
Cc1ccc(-c2nc(-c3ccccc3)no2)c(Cl)c1,68.8*,87.1*,100.9*,80.6*,20.0,53.8*,76.6*,HSP90 confirm=90.2*;luciferase ctr=85.5*
CC(=O)OCC(OC(C)=O)C(OC(C)=O)C(OC(C)=O)C(=O)Nc1ccc(C)cc1 (centres undefined),1.8,-2.9,7.4,3.5,102.2,-1.7,.,
COCc1cc(=O)c2ccccc2o1,.,-7.4,.,.,.,.,.,
CCOc1ccc(-c2cc(C(=O)N3CCN(C)CC3)c3ccccc3n2)cc1,-16.7,74.7*,10.0,72.0*,97.0,4.6,67.3*,
N#Cc1c(-c2ccc(Br)cc2)cc(-c2cccnc2)nc1N,0.3,7.8,-3.1,21.1,107.0,1.8,.,
CN1C(=O)/C(=C2\SC(N3CCCCCC3)=NC2=O)c2ccccc21,-29.9,50.9*,-16.5,58.8*,113.6,2.4,49.0,
CN(C)c1ncnc2c1ncn2C1OC(CO)C(O)C1O (centres undefined),61.8*,69.4*,43.6*,43.5,67.0,1.6,44.0,
Cc1ccc(C(=O)Nc2ccc3c(c2)CCC3)cc1,64.0*,78.6*,88.2*,52.3*,24.5,25.4*,53.3*,HSP90 confirm=70.9*;luciferase ctr=67.3*
COc1ccc(N(CC(=O)NC2CCCC2)C(=O)CCC(=O)Nc2cc(C)on2)cc1,.,-16.6,.,.,.,-2.5,.,
O=C1NC(=S)CN1c1ccccc1,.,-20.0,.,-2.1,.,-3.5,.,
O=C(c1cccnc1)N(Cc1ccccc1)C1(C(=O)Nc2ccccc2)CCCCC1,-1.2,-1.9,-9.8,4.5,105.8,-1.4,.,
O=C(/C=C/c1cccc([N+](=O)[O-])c1)OCC1CCCO1 (centres undefined),.,3.7,.,.,.,-3.9,.,
Cc1n[nH]c(=O)nc1N1CCN(c2ccccc2)CC1,-4.0,1.3,6.8,5.8,97.4,-0.9,5.8,
O=C1C(=O)c2ccc(-c3ccccc3)cc2-c2ccccc21,6.7,93.0*,21.2,96.9*,84.6,-1.8,97.1*,
CC(=O)c1c(C)nc(C)nc1NC(=O)Cc1ccccc1,17.2,4.6,7.1,20.9,96.8,-1.3,.,
O=c1c(O)c(-c2ccc(O)c(O)c2)oc2cc(O)ccc12,.,16.6,.,.,.,.,.,
COCCN1CC(=O)N2C(c3cccc(OC)c3)c3[nH]c4ccccc4c3C[C@H]2C1=O (some centres undefined),.,15.2,.,.,.,-0.5,.,
COc1ccc(N2CCN(Cc3nc4cc(Cl)ccc4c(=O)[nH]3)CC2)cc1,-5.5,-5.5,-0.7,0.1,104.6,-3.9,5.5,
C(=N\Nc1nc2ccccc2s1)/c1cccs1,-51.2,20.7,-18.6,31.5,119.2,-0.8,.,
CN(C(=O)c1cccc(Nc2ccc(-c3ccc4c(c3)OCCO4)nn2)c1)C1CCCCC1,-22.1,68.2*,10.6,52.6*,94.2,-0.1,54.8*,
Cc1nc(-c2ccccc2)sc1C(=O)NN,-14.9,-1.8,-6.4,15.0,107.3,-0.9,14.4,
CCCCCCCCCCn1c2c(c(=N)c3c1CCC3)CCC2,25.4,78.7*,78.4*,56.4*,38.5,5.9,53.5*,
O=C1c2ccccc2NC(c2ccco2)N1/N=C/c1ccco1 (centres undefined),-10.4,16.9,5.1,27.2,100.5,4.1,.,
SMILES,STAT1 inh,C8 TRAIL sens,STAT3 blocker,PPC-1+TRAIL kill,STAT3 activator,HSP90 refold inh,PPC1 cytotox,others
Nc1cccc(-c2nc3ccc(N)cc3s2)c1,-26.0,69.8*,-4.0,74.1*,106.5,19.6*,71.6*,HSP90 confirm=66.1*;luciferase ctr=52.6*
Cc1cc(NC(c2ccc(Cl)cc2)c2ccc3cccnc3c2O)no1 (centres undefined),-4.7,17.6,13.8,39.0,93.8,7.0,35.5,
O=c1c2ccccc2cnn1-c1nc2ccccc2[nH]1,93.8*,94.3*,107.3*,94.0*,9.0,92.2*,93.8*,
CC(=O)Nc1ccc(/C=N/Nc2nncc3ccccc23)cc1,.,41.0,.,.,.,2.7,.,
CC1Cc2ccccc2N1C(=O)C1CCCN1S(=O)(=O)c1ccc(Cl)cc1 (centres undefined),5.0,-0.6,2.4,-3.9,103.5,2.4,.,
CCc1c(C)nc(Nc2nc(C)c3ccc(OC)cc3n2)[nH]c1=O,-20.2,3.8,16.5,-6.6,90.5,2.7,.,
COC(=O)c1ccccc1NC(=O)Cn1c(CCC(=O)O)ccc1-c1cccs1,2.1,7.2,4.0,6.5,103.1,6.1,14.9,
CC(C)Nc1cc(C(F)(F)F)nc(-c2ccccn2)n1,-1.7,5.8,-7.5,-4.1,115.4,-3.7,.,
OCCNCC(O)Cn1ccc2ccccc21 (centres undefined),5.1,-0.9,1.8,7.8,102.0,2.1,6.4,
CC(=O)SC(C[N+](=O)[O-])c1cn(C(C)=O)c2ccccc12 (centres undefined),-4.3,-26.2,-28.2,14.1,128.5,1.4,.,
COc1cc(NC(=O)CSc2nnc(Cn3nnc4ccccc43)n2C)cc(OC)c1,-1.0,-29.0,0.0,-10.0,100.9,-3.2,.,
CCOc1ccc(NC(=O)CCS(=O)(=O)c2ccc(Br)cc2)cc1,.,-16.3,.,.,.,-2.5,.,
C(=N\Nc1nc2ccccc2[nH]1)/c1ccc2ncccc2c1,.,81.3*,.,70.5*,.,4.0,71.7*,
Cc1ccc(-c2cc(C(=O)NCc3cccs3)no2)cc1,-19.4,-25.6,2.0,15.4,100.0,-0.9,17.4,
COc1ccc2c(C)nc(Nc3nc(C)c(C)c(=O)[nH]3)nc2c1,-112.1,11.5,-31.0,-9.6,127.5,-3.0,-12.1,
COc1ccc(-n2nc3cc(C)c(NC(C)=O)cc3n2)cc1,39.0*,73.6*,76.5*,64.0*,38.3,6.6,60.2*,
CCOc1ccc2[nH]c(S(=O)(=O)CC)nc2c1Cl,-2.2,-5.5,1.1,6.5,102.2,0.4,21.9,
O=C1CN(C(=O)c2ccc(Br)o2)C(c2ccccc2)c2cc(Cl)ccc2N1 (centres undefined),8.4,13.6,-19.6,16.3,124.4,2.3,.,
